The source made the active and inactive calls. No cut-off for these calls is given here.
Assays:
[1] = test system: Hepatitis B virus; assay: Antiviral activity against Hepatitis B virus transfected in human HepG2.2.15 cells assessed as inhibition of HBeAg secretion after 6 days by ELISA; format: functional, organism-based; conditions: HepG2 2.2.15, 144 h
In short: (§1)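 HepG2.2.15 cells in DMEM with 10% FBS at 37 °C, 5% CO2, seeded at about 5 × 10⁵/well. After 24 h, compound was added at a range of concentrations, and media were replaced every 2 days for 6 days. Media were spun at 5000 rpm for 10 min, and secreted HBsAg and HBeAg were measured by ELISA. IC50 is the mean ± SD of three independent experiments.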

[2] = Cytotoxicity against human HepG2.2.15 cells assessed as reduction in number of viable cells after 3 days by MTT assay; format: cell-based, HepG2 2.2.15
In short: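 Confluent HepG2.2.15 cultures were exposed to test compounds for 3 days, with six cultures for each of two dilutions. MTT (5 g/l) was added 4 h before the end, cells were dissolved in DMSO, and OD was read at 570 nm. CC50 (50% reduction in viable cells or OD) was calculated by the Berkson logit method. Mean ± SD of three independent experiments.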

[3] = test system: Hepatitis B virus; assay: Antiviral activity against Hepatitis B virus transfected in human HepG2.2.15 cells assessed as inhibition of HBsAg secretion after 6 days by ELISA; format: functional, organism-based; conditions: HepG2 2.2.15, 144 h; in short: as §1
[4] = test system: Mus musculus; assay: Immunoregulatory activity in Hepatitis B virus infected transgenic mouse assessed as increase in cytokine IFN gamma mRNA level in liver at 100 mg/kg qd for 1 month by qPCR analysis; format: functional, organism-based; design: dose 100 mg/kg
In short: (§2)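 Liver IFN-γ and IL-2 mRNA were measured by qPCR with mouse-specific primers, normalized to GAPDH, 40 cycles, in duplicate. HBV transgenic mice (10 per group) had been dosed at 100 mg/kg once daily for one month in 0.1% DMSO, and livers were taken at day 30. Mean ± SD of 10 mice.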

[5] = test system: Mus musculus; assay: Immunoregulatory activity in Hepatitis B virus infected transgenic mouse assessed as increase in cytokine IL-2 mRNA level in liver at 100 mg/kg qd for 1 month by qPCR analysis; format: functional, organism-based; design: dose 100 mg/kg; in short: as §2
[6] = test system: Mus musculus; assay: Immunoregulatory activity in Hepatitis B virus infected transgenic mouse assessed as increase in CD4+ population in peripheral blood at 100 mg/kg qd for 1 month by flow cytometry (reference value: 13.6 +/-2.7%); format: functional
[7] = test system: Mus musculus; assay: Immunoregulatory activity in Hepatitis B virus infected transgenic mouse assessed as increase in CD8+ population in peripheral blood at 100 mg/kg qd for 1 month by flow cytometry (reference value: 14.1 +/-1.4%); format: functional
[8] = test system: Mus musculus; assay: Immunoregulatory activity in Hepatitis B virus infected transgenic mouse assessed as increase in CD4+/CD8+ population in peripheral blood at 100 mg/kg qd for 1 month by flow cytometry (reference value: 0.9 +/-0.2%); format: functional
[9] = test system: Mus musculus; assay: Immunoregulatory activity in Hepatitis B virus infected transgenic mouse assessed as increase in cytokine IL-2 level in serum at 100 mg/kg qd for 1 month by ELISA; format: functional, organism-based; design: dose 100 mg/kg
In short: (§3)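 Serum IFN-γ and IL-2 were measured by ELISA in HBV transgenic mice (10 per group) after 100 mg/kg once daily for one month in 0.1% DMSO, with sera collected at day 30. Mean ± SD of 10 mice.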

[10] = test system: Mus musculus; assay: Immunoregulatory activity in Hepatitis B virus infected transgenic mouse assessed as increase in cytokine IFN gamma level in serum at 100 mg/kg qd for 1 month by ELISA; format: functional, organism-based; design: dose 100 mg/kg; in short: as §3
[11] = test system: Mus musculus; assay: Immunoregulatory activity in Hepatitis B virus infected transgenic mouse assessed as increase in CD3+ population in peripheral blood at 100 mg/kg qd for 1 month by flow cytometry (reference value: 30.1 +/-2.9%); format: functional
[12] = test system: Hepatitis B virus; assay: Antiviral activity against Hepatitis B virus infected in transgenic mouse assessed as decrease in viral DNA level in liver at 100 mg/kg qd for 1 month by qPCR analysis; format: functional, organism-based; design: dose 100 mg/kg
In short: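 HBV transgenic mice, 8 weeks old, sex- and HBsAg-matched, 10 per group. Given 100 mg/kg daily for one month, solubilized with 0.1% DMSO. Livers were harvested after 30 days. HBV DNA was extracted and quantified by qPCR with a commercial HBV DNA kit, 40 cycles, normalized to GAPDH, run in duplicate. Mean ± SD of 10 mice.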

[13] = test system: Hepatitis B virus; assay: Antiviral activity against Hepatitis B virus infected in transgenic mouse assessed as decrease in serum HBeAg level at 100 mg/kg qd for 1 month by ELISA; format: functional, organism-based; design: dose 100 mg/kg
In short: (§4)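 HBV transgenic mice (C57BL/6 background, 3.2 Kb HBV DNA, backcrossed to C57BL/6J), 8 weeks old, equal numbers of each sex, matched for serum HBsAg. Ten per group. Dosed 100 mg/kg once daily for one month in 0.1% DMSO. Groups included saline and 0.1% DMSO. Sera were taken at day 30, and HBsAg and HBeAg were measured by ELISA kit. Mean ± SD of 10 mice.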

[14] = test system: Hepatitis B virus; assay: Antiviral activity against Hepatitis B virus infected in transgenic mouse assessed as decrease in serum HBsAg level at 100 mg/kg qd for 1 month by ELISA; format: functional, organism-based; design: dose 100 mg/kg; in short: as §4

SMILES	IC50 [1]	IC50 [3]	CC50 at 72 h [2]	Activity [4]	Activity [5]	Activity [6]	Activity [7]	Activity [8]	Activity [9]	Activity [10]	Activity [11]	inhibition [12]	inhibition [13]	inhibition [14]
Nc1nc2c(ncn2COCCO)c(=O)[nH]1 [ACYCLOVIR]	> 1000 µM	> 1000 µM	630 µM	Active	Active	18.7%	15.1%	1.2%	Active	Active	31.2%	–	–	–
Nc1nc2c(ncn2COCCOC(=O)CCCC(=O)NCCC[Si]23OCCN(CCO2)CCO3)c(=O)[nH]1	160 µM	90.4 µM	570 µM	–	–	–	–	–	–	–	–	–	–	–

Second part, led by results:

IC50 [1]	IC50 [3]	SMILES	CC50 at 72 h [2]	Activity [4]	Activity [5]	Activity [6]	Activity [7]	Activity [8]	Activity [9]	Activity [10]	Activity [11]	inhibition [12]	inhibition [13]	inhibition [14]
486 µM	141 µM	CC1CN2CC(C)O[Si](CCCNC(=O)CCCC(=O)OCCOCn3cnc4c(=O)[nH]c(N)nc43)(OC[C@@H]2C)O1 (stereo partly specified)	732 µM	–	–	–	–	–	–	–	–	–	–	–
> 1000 µM	406 µM	Nc1ccn([C@@H]2CS[C@H](CO)O2)c(=O)n1 [LAMIVUDINE]	> 1000 µM	Active	Active	19.3%	16.7%	1.2%	Active	Active	34.1%	Active	–	–
89.8 µM	34.5 µM	CC1CN2CC(C)O[Si](CCCNC(=O)CCC(=O)OCCOCn3cnc4c(=O)[nH]c(N)nc43)(O1)O[C@@H](C)C2 (stereo partly specified)	467 µM	Active	Active	33%	20.6%	1.6%	Active	Active	48.3%	Active	Active	Active
125 µM	79.7 µM	Nc1nc2c(ncn2COCCOC(=O)CCC(=O)NCCC[Si]23OCCN(CCO2)CCO3)c(=O)[nH]1	485 µM	–	–	–	–	–	–	–	–	–	–	–

— ChEMBL document CHEMBL2331251, “Synthesis and biological evaluation of nucleoside analogues than contain silatrane on the basis of the structure of acyclovir (ACV) as novel inhibitors of hepatitis B virus (HBV)” (Bioorg Med Chem Lett, 2013)
